High-throughput results: PubChem, several laboratories
Only a selection was taken, and hits are over-represented in it overall.
ALR H2O2 inh: inhibitors of human ALR sulfhydryl oxidase, primary screen, biochemical, H2O2 detection, HRP-luminol luminescence, single point; FAD-linked sulfhydryl oxidase ALR (Homo sapiens), P55789; purified ALR, DTT oxidation; inhibition, % (concentration not given with the values); hit rate 3.8% among 290,000; AID 485317, 2010;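 active = mean replicate inhibition above about 79%, with every replicate also reaching it, limit read from the data; inconclusive = only one of the two criteria met; inactive = mean below limit and not every replicate reaching it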
Target sequence (P55789 whole entry, looked up): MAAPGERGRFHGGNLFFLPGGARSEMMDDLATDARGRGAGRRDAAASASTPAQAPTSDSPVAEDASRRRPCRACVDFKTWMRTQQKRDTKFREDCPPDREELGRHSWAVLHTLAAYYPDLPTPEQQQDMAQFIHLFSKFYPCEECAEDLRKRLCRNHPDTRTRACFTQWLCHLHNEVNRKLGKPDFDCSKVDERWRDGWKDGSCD
N-glyco inh: increase of ERlucT glycosylation luciferase signal, primary screen, N-linked glycosylation inhibitor project, D54 ERlucT cells, luminescence, set 2; D54 ERlucT glycosylation luciferase reporter, 24 h; percent of 100 nM tunicamycin response; reporter increase, % at 12.5 µM; hit rate 0.23% among 360,000; AID 588692, 2011;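 active = mean luciferase reporter signal, scaled so untreated is 0 and the glycosylation-blocking control 100, at or above a set limit in every replicate; inconclusive = mean reaches the limit but not every replicate does; inactive = mean below the limit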;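 also: luciferase carries N-glycosylation sites so blocking glycosylation raises the light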
T cell modulator: modulators of CD8 T cell-vesicle binding, primary screen, mouse 2C CD8+ T cells, flow cytometry; hit rate 0.068% among 330,000; response (vesicle binding), % at 7 µM; 2C CD8+ T cell-vesicle binding; hits give low values; AID 2052, 2009;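 active = response, share of CD8 T cells binding vesicles, and their 90th percentile fluorescence all below set limits, cut at about 80% in these data, passing the limit was not always enough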;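 also: values below 100% mean blocked vesicle binding to the CD8+ T cells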
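Material: murine 2C transgenic CD8+ T lymphocytes / Also added: QL9-peptide-loaded Drosophila micro-vesicles bearing Ld, ICAM-1 and B7-1 / Schedule: binding step 1.5 h, 37 °C, antibody labelling 20 min, ice / Signal: flow cytometry, PE anti-B7-1 (FL2) versus Alexa647 anti-CD8 (FL8), PFA-fixed / Evaluation: percent CD8+ FL2 mean versus row control / Benchmarks: naked versus QL9-loaded vesicles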
Of the large screens only hits and unclear results are named; the others gave an inactive call.

CC(C)(CNC(=O)CC1C(=O)NCCN1Cc1cccc(F)c1)N1CCOCC1 (stereo not drawn)	none
COC(=O)c1ccc(NC(=O)CSCC(=O)OCC(=O)c2ccc(Br)cc2)cc1	ALR H2O2 inh 99
O=C(c1ccc2c(c1)N(Cc1ccc(F)cc1)CCS2)N1CCOCC1	ALR H2O2 inh 99
CN(C)c1ccc(C=c2c3cc(O)ccc3n3c2cc(-c2ccccc2)[n+]3C)cc1	none (no result: ALR H2O2 inh, T cell modulator)
Cc1ccccc1NC(=O)CSc1nn2c(=O)c(C)nnc2s1	none
COc1ccc(Cn2nnc3c(=O)[nH]c(C(=O)NCCc4ccc(F)cc4)nc32)cc1OC	ALR H2O2 inh 94
Cc1cc(=O)n(C)c(=O)n1CCCCCN1CCCC1	ALR H2O2 inh 100
COC(=O)C(C)Oc1cc(C)ccc1COc1ccc(-n2nc(C)n(C(F)F)c2=O)cc1 (stereo not drawn)	none
CN(C(=O)c1cccc(NC(=O)Cc2ccc(NC(=O)C3CCN(C(=O)C4CCC4)CC3)cc2)c1)C1CCCCC1	none (no result: ALR H2O2 inh, T cell modulator)
COc1cc(C(=S)N(C)C)ccc1O	ALR H2O2 inh 92
c1ccc2c3c([nH]c2c1)C(C1CCCCC1)N(Cc1ncc[nH]1)CC3 (stereo not drawn)	ALR H2O2 inh 98
CC1(C)Cc2c(sc(NC(=O)c3ccco3)c2C(=O)O)CO1	none
Cc1noc(C(=O)N2CCN(c3ccc(F)cc3)CC2)c1Cl	none
COC1CCCCC1Nc1cc(C)cc(C)c1 (stereo not drawn)	none
COc1ccc(-c2nc(CS(=O)CC(=O)NCC3CCCO3)c(C)o2)cc1 (stereo not drawn)	ALR H2O2 inh 98.4
Cc1ccccc1C(=O)N/N=C/c1ccc([N+](=O)[O-])s1	none
COC(=O)[C@]1(Cc2ccccc2)N[C@H](CN(C)S(=O)(=O)c2ccc(C(C)(C)C)cc2)[C@@H]2C(=O)N(Cc3ccccc3)C(=O)[C@@H]21	none (no result: ALR H2O2 inh)
O=C(CSc1nnc(-c2ccco2)o1)c1ccccc1	ALR H2O2 inh 99
O=C(CN1CCN(c2ccc(Cl)cc2)CC1)Nc1ccc(F)cc1	none
CCS(=O)(=O)N1CCN=C1SCc1cccnc1	ALR H2O2 inh 98
O=C(CNc1cccc2ccccc12)N/N=C/c1ccc[nH]1	none
CCC(c1nnnn1C1CCCC1)N1CCC(C(N)=O)CC1 (stereo not drawn)	none
Nc1ncc(Br)cc1S(=O)(=O)N1CCCCCC1	none
CSc1ccc(C2NC(=O)CCC2[N+](=O)[O-])cc1 (stereo not drawn)	none
Cc1cc(OC(C)C(=O)NCC2CCC(C(=O)O)CC2)c2c(C)cc(=O)oc2c1 (stereo not drawn)	none
COc1ccc2c(c1)c1ncn(CCN3CCCC3)c(=O)c1n2C	none
COc1ccc(N2CCN(C(=O)COC(=O)c3ccco3)CC2)cc1	none
Cc1cc(C)nc(SCc2cn3ccccc3n2)n1	none
CCOC(=O)N1CCN(C(=O)CCCn2c(=S)[nH]c3ccsc3c2=O)CC1	ALR H2O2 inh 95.4
O=C(CSc1ccc(F)cc1)NC(=O)c1ccccc1	none (no result: ALR H2O2 inh, T cell modulator)
Oc1cccc2cnccc12	ALR H2O2 inh 99
Cc1cc(NS(=O)(=O)c2ccc(NC(=O)CSc3nc4ncccc4[nH]3)cc2)nc(C)n1	ALR H2O2 inh 98.9
C=CCn1c(-c2sc3nc(C)cc(C)c3c2N)n[nH]c1=S	none
COc1ccc(/C(C)=N/Nc2nncc3ccccc23)cc1	none
COc1ccc(N2CCN(C(=O)CSc3ccccc3)CC2)cc1	none
O=C(Nc1cc(Cl)cc(Cl)c1)C(c1ccccc1)N1CCCCC1 (stereo not drawn)	none
CCCCNC(=O)N1c2ccccc2CC1C (stereo not drawn)	none
O=C(c1ccc(N2CCOCC2)cc1)N1CCCC(Nc2ccccc2)C1 (stereo not drawn)	none
CC(C)c1nc2n[nH]c(N)c2c2c1CSC(C)(C)C2	ALR H2O2 inh 98
CCN(CC(=O)Nc1cc(Cl)ccc1C)C(=O)CCOc1ccccc1C	none
OC(c1cc(F)cc(Cl)c1)c1ncc(-c2ccccc2C(F)(F)F)[nH]1 (stereo not drawn)	none (no result: ALR H2O2 inh, T cell modulator)
CCOC(=O)c1[nH]c2ccc(OC)cc2c1NC(=O)OC	none
Cn1ncc(Br)c1C(=O)N1CCCCCC1	T cell modulator 33
CCOC(=O)c1nnc(-c2cccs2)nc1Oc1ccccc1C(=O)OC	none
COc1cccc(C(=O)Nc2ccc3c(c2)C(=O)c2ccccc2C3=O)c1	N-glyco inh 34
O=c1[nH][nH]c(-c2ccccc2)c1-c1ccccc1	none (no result: ALR H2O2 inh, T cell modulator)
O=C(c1ccccc1NS(=O)(=O)c1ccc(F)cc1)N1CCOCC1	none
CNc1nc(N)c(C(=O)C(C)(C)C)s1	ALR H2O2 inh 99.0
CN(C)CCCn1c2c(c(SCC(=O)Nc3ccc4c(c3)OCCO4)nc1=O)CCC2	ALR H2O2 inh 99
c1ccc(C[C@H]2CNCCN2CC2(c3ccccc3)CC2)cc1	none
O=C(O)CCc1ccc(-c2ccc(Br)cc2)o1	none
OCC1CCCN(C(=S)Nc2ccc(Nc3ccccc3)cc2)C1 (stereo not drawn)	ALR H2O2 inh 100
COC(=O)c1cc(N=Nc2c(C)[nH]c3ccccc23)cc(C(=O)OC)c1	none
COc1ccc2ccc(OCC(=O)NCC3CCCO3)cc2c1 (stereo not drawn)	none (no result: ALR H2O2 inh, T cell modulator)
CCOC(=O)c1c(NC(=O)c2cc3n(n2)C(C(F)(F)F)CC(c2cccs2)N3)sc(C)c1C (stereo not drawn)	N-glyco inh 97.9
COc1ccc2c(c1)c1ccc3c(c1n2C)C(=O)C=CC3=O	N-glyco inh 28 (no result: ALR H2O2 inh, T cell modulator)
COc1ccccc1-c1cn[nH]c1-c1ccc(OCc2ccc(F)cc2)cc1O	none (no result: ALR H2O2 inh)
COc1ccc(/C=N/OCC(=O)N2CC3(C)CC2CC(C)(C)C3)cc1OC (stereo not drawn)	none
CC(NC(=O)CCn1c(=S)[nH]c2ccsc2c1=O)c1ccccc1 (stereo not drawn)	ALR H2O2 inh 94.7
CC(=O)N1CCN=C1SCc1cccc(F)c1	ALR H2O2 inh 97.0
CCc1noc(C)c1C(=O)OCC(=O)Nc1cccc(C)c1	none
COc1ccccc1-c1cc(C(F)(F)F)nc(S(C)(=O)=O)n1	ALR H2O2 inh 91
COCCCNC(=S)N/N=C/c1ccc(N(C)C)cc1Cl	none
CC(=O)Nc1ccc(S(=O)(=O)N(C)CC(=O)Nc2ccccc2N2CCCC2)cc1	ALR H2O2 inh 99
C/C(=N/NC(=O)c1ccc(-c2ccccc2)cc1)c1cc(O)cc(O)c1	ALR H2O2 inh 99
COc1cc(CN2CCCC(N3CCN(c4ccccc4C)CC3)C2)cc(Cl)c1O (stereo not drawn)	none (no result: ALR H2O2 inh)
COc1ccc(C2=NC(=O)NC2c2ccc(OC)cc2)cc1 (stereo not drawn)	none
COc1ccccc1CNC(=O)CN1C(=O)NC2(CCCC2)C1=O	none
CCC(C)c1c(O)nc(SCC(=O)c2ccccc2)[nH]c1=O (stereo not drawn)	ALR H2O2 inh 99
Cc1ccccc1NC(=O)C1CCCN1S(=O)(=O)c1ccc2c(c1)n(C)c(=O)c(=O)n2C (stereo not drawn)	none
Cc1ccc(O)c(-c2cc(-c3ccccc3[N+](=O)[O-])[nH]n2)c1	none
CCC(=O)NC(=S)Nc1ccc(NC(=O)COc2ccc(Cl)c(C)c2)cc1	none
CC(=O)N1CCN=C1SCc1cccc(Cl)c1	ALR H2O2 inh 99.6
Nc1nc(SCc2ccccc2)n[nH]1	none
